Source: ChEMBL document CHEMBL1142961, “Novel selective inhibitors of the zinc plasmodial aminopeptidase PfA-M1 as potential antimalarial agents” (J Med Chem, 2007)

Columns and labels:
Aminopeptidase N [1] = target: T1, Aminopeptidase N (Plasmodium falciparum FcB1/Columbia, UniProt O96935); experiment: Inhibition of Plasmodium falciparum FcB1 M1 aminopeptidase
T1 sequence (O96935 whole entry): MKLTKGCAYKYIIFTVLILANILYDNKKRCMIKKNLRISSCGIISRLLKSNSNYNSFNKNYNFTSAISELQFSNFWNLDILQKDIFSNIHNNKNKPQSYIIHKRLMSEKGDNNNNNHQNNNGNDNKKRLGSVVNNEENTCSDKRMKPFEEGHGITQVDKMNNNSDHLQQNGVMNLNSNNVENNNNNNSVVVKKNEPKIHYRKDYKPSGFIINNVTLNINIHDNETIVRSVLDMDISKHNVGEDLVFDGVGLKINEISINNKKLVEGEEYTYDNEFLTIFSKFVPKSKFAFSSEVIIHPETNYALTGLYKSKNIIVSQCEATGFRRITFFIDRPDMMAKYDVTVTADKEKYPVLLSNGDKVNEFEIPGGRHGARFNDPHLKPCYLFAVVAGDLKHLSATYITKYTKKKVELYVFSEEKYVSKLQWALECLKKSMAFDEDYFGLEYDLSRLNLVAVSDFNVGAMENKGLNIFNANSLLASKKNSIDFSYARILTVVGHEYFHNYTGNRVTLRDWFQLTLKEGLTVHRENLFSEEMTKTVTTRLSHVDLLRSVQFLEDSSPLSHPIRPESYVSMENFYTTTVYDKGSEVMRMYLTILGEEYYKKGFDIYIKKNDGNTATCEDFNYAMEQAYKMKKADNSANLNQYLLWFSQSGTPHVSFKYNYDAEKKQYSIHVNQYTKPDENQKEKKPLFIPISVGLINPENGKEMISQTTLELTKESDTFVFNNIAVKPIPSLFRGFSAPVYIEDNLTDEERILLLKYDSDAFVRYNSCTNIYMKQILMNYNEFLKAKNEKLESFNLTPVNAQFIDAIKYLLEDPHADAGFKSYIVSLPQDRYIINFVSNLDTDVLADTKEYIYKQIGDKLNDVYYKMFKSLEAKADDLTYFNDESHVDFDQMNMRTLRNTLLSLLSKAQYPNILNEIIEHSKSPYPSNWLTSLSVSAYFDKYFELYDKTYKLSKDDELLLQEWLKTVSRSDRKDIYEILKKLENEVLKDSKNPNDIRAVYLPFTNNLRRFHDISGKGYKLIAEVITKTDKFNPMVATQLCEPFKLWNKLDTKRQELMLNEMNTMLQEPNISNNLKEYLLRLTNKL
In short: (§1)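 Native enzyme purified from P. falciparum FcB1, diluted 10-fold in 25 mM Tris-HCl pH 7.4. Preincubated with inhibitor for 10 min at room temperature, then Leu-pNA substrate added (0.3 mM stock, Km 0.099 mM). Kinetics followed at 405 nm at room temperature. Initial velocities normalized to a no-inhibitor control. Single-point screen at 10 µM; IC50 from velocity versus inhibitor concentration curves. Bestatin used as reference.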

[2] = target: T2, Aminopeptidase N (Sus scrofa) (UniProt P15145); experiment: Inhibition of pig kidney microsomal APN at 10 uM
T2 sequence (whole entry): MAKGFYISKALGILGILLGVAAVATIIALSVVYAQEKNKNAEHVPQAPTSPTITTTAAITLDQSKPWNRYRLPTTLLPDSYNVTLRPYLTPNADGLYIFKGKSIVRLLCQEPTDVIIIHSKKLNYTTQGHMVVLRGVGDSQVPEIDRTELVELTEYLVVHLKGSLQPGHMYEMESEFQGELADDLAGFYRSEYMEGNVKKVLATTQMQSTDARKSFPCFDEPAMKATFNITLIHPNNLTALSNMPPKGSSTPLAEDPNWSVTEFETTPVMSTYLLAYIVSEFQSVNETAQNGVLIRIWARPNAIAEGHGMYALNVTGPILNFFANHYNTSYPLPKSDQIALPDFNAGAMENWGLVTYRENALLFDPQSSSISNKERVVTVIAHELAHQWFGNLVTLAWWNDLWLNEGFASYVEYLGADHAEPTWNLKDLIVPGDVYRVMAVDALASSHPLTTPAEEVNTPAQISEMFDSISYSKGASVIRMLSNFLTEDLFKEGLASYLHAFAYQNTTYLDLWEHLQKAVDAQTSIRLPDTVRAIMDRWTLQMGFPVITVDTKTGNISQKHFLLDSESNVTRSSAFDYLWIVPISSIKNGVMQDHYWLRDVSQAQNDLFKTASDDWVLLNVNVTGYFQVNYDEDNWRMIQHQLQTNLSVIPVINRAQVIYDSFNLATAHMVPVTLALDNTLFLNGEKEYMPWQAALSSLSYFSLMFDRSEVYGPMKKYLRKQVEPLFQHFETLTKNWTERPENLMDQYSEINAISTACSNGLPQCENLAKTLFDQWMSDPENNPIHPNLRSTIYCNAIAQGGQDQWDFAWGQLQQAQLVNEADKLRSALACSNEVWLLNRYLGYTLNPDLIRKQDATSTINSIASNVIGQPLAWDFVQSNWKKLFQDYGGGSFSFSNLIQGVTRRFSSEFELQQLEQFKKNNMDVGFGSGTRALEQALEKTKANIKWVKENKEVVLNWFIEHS
In short: (§2)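 Porcine kidney microsomal APN (ammonium sulfate suspension) diluted 600-fold in 25 mM Tris-HCl pH 7.4. Preincubated with inhibitor for 10 min at room temperature, then Leu-pNA added (0.3 mM stock). Hydrolysis followed at 405 nm at room temperature. Rates normalized to a no-inhibitor control. Single point at 10 µM; IC50 from concentration-velocity curves. Bestatin used as reference.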

[3] = target: T3, Aminopeptidase N (Plasmodium falciparum FcB1/Columbia) (UniProt O96935); experiment: Inhibition of Plasmodium falciparum FcB1 M1 aminopeptidase at 10 uM; in short: as §1
T3 sequence (whole entry): T1 sequence (O96935 whole entry)

Aminopeptidase N [4] = target: T4, Aminopeptidase N (Sus scrofa, UniProt P15145); experiment: Inhibition of pig kidney microsomal APN; in short: as §2
T4 sequence (P15145 whole entry): T2 sequence (whole entry)

[5] = Stability in Zucker FA/FA rat plasma at 37degC; type: ADME, organism-based; details: read-out: Stability (converted)
In short: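 Compound at 100 µM final in male Zucker FA/FA rat plasma, stirred at 37 °C. Samples taken from 0 to 96 h, acidified with 0.14 M phosphoric acid and spiked with internal standard. Extracted three times with AcOEt and quantified by LC-MS-MS (MRM). Half-life derived.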

SMILES | IC50 (Aminopeptidase N [1]) | inhibition [2] | inhibition [3] | IC50 (Aminopeptidase N [4]) | half-life [5]
O=C(NO)C(Cc1cccc(Oc2ccccc2)c1)C(=O)N1CCc2ccccc2C1 (stereo not drawn) | 966 nM | 84% | 100% | – | –
CC(C)CC(C(=O)NO)C(=O)NCc1ccccc1 (stereo not drawn) | 495 nM | 39% | 19% | – | –
O=C(NO)C(Cc1ccccc1)C(=O)NCCc1ccccc1 (stereo not drawn) | 1010 nM | 70% | 82% | – | –
O=C(NO)/C(=C/c1ccccc1)C(=O)NCc1ccc(F)cc1 | 330 nM | – | – | > 10000 nM | –
CC(C)CC(C(=O)NO)C(=O)NCc1ccc(Cl)cc1 (stereo not drawn) | 904 nM | 99% | 90% | – | –
O=C(NO)C(Cc1ccccc1)C(=O)NC1Cc2ccccc2C1 (stereo not drawn) | 1930 nM | 61% | 26% | – | –
O=C(NO)C(Cc1ccccc1)C(=O)N1CCN(Cc2ccccc2)CC1 (stereo not drawn) | 1760 nM | 21% | 75% | – | –
O=C(NO)C(Cc1ccccc1)C(=O)NCc1cccc(-c2ccccc2)c1 (stereo not drawn) | 1170 nM | 90% | 71% | – | –
O=C(NCCCCc1ccccc1)c1cc2ccccc2n(O)c1=O | > 10000 nM | – | – | > 10000 nM | –
CC(C)CC(C(=O)NO)C(=O)NCCCCc1ccccc1 (stereo not drawn) | 1150 nM | 92% | 87% | – | –
CC(C)CC(C(=O)NO)C(=O)NCc1ccc(F)cc1 (stereo not drawn) | 3900 nM | 92% | 85% | – | –
CC(C)CC(C(=O)NO)C(=O)NCCc1ccccc1 (stereo not drawn) | 885 nM | 105% | 74% | – | –
O=C(NCc1ccc(F)cc1)c1cc2ccccc2n(O)c1=O | > 10000 nM | – | – | > 10000 nM | > 48 h
O=C(NO)C(Cc1cccc(Oc2ccccc2)c1)C(=O)NCCCc1ccccc1 (stereo not drawn) | 527 nM | 89% | 93% | – | –
O=C(NO)C(Cc1ccccc1)C(=O)NCC(c1ccccc1)c1ccccc1 (stereo not drawn) | 5360 nM | – | – | – | –
CC(C)CC(C(=O)NO)C(=O)N1CCC(Cc2ccccc2)CC1 (stereo not drawn) | 406 nM | 68% | 100% | – | –
O=C(NO)C(Cc1ccccc1)C(=O)NCc1cccc(Oc2ccccc2)c1 (stereo not drawn) | 2510 nM | 83% | 87% | – | –
CC(C)CC(C(=O)NO)C(=O)NCCCc1ccccc1 (stereo not drawn) | 790 nM | 95% | 98% | – | –
CN(CCCCc1ccccc1)C(=O)C(Cc1cccc(Oc2ccccc2)c1)C(=O)NO (stereo not drawn) | – | 95% | 80% | – | –
CN(Cc1ccccc1)C(=O)C(N)C(=O)NO (stereo not drawn) | – | 29% | -1% | – | –
CC(C)CC(C(=O)NO)C(=O)N1CCC2(CC1)C(=O)NCN2c1ccccc1 (stereo not drawn) | – | 26% | 7% | – | –
O=C(CC(=O)NCc1ccccc1)NO | – | 19% | 2% | – | –
O=C(NO)C(Cc1cccc(Oc2ccccc2)c1)C(=O)NCc1cccnc1 (stereo not drawn) | – | 85% | 99% | – | –
NC(C(=O)NO)C(=O)N(CCc1ccccc1)Cc1ccccc1 (stereo not drawn) | – | 34% | 4% | – | –
O=C(NO)C(Cc1cccc(Oc2ccccc2)c1)C(=O)NCCc1ccccn1 (stereo not drawn) | – | 85% | 67% | – | –
O=C(NO)C(Cc1ccccc1)C(=O)N1CCC(n2c(=O)[nH]c3ccccc32)CC1 (stereo not drawn) | – | 56% | -1% | – | –
O=C(NO)C(Cc1cccc(Oc2ccccc2)c1)C(=O)N1CCC2(CCNc3ccccc3O2)CC1 (stereo not drawn) | – | 81% | 48% | – | –
CC(C)CC(C(=O)NO)C(=O)N1CCC2(CCNc3ccccc3O2)CC1 (stereo not drawn) | – | 21% | 16% | – | –
NC(C(=O)NO)C(=O)N1CCC2(CC1)C(=O)NCN2c1ccccc1 (stereo not drawn) | – | 43% | -6% | – | –
O=C(NO)C(Cc1cccc(Oc2ccccc2)c1)C(=O)NCCNc1cccc2ccccc12 (stereo not drawn) | – | 78% | 66% | – | –

Results, then the compound that gave them:

IC50 (Aminopeptidase N [1]) | inhibition [2] | inhibition [3] | IC50 (Aminopeptidase N [4]) | half-life [5] | SMILES
248 nM | 65% | 97% | – | – | O=C(NO)C(Cc1cccc(Oc2ccccc2)c1)C(=O)N1CCC(Cc2ccccc2)CC1 (stereo not drawn)
91 nM | – | – | 8580 nM | – | CC(C)CC(C(=O)NO)C(=O)NCc1cccc2ccccc12 (stereo not drawn)
164 nM | 79% | 96% | > 10000 nM | – | O=C(NO)C(Cc1cccc(Oc2ccccc2)c1)C(=O)NCc1ccccc1 (stereo not drawn)
125 nM | 69% | 94% | – | – | O=C(NO)C(Cc1ccccc1)C(=O)NCc1ccccc1 (stereo not drawn)
107 nM | – | – | – | – | O=C(NO)C(Cc1ccccc1)C(=O)NCc1cccc2ccccc12 (stereo not drawn)
206 nM | 34% | 92% | – | – | O=C(NO)C(Cc1ccccc1)C(=O)N1CCC(Cc2ccccc2)CC1 (stereo not drawn)
130 nM | 76% | 96% | 2530 nM | – | O=C(NO)C(Cc1cccc(Oc2ccccc2)c1)C(=O)NCc1ccc(Cl)cc1 (stereo not drawn)
45 nM | 96% | 88% | – | – | CC(C)CC(C(=O)NO)C(=O)NCc1cccc(Oc2ccccc2)c1 (stereo not drawn)
41 nM | 85% | 95% | 1310 nM | – | Cc1ccccc1CNC(=O)C(Cc1ccccc1)C(=O)NO (stereo not drawn)
125 nM | 84% | 94% | – | – | O=C(NO)C(Cc1ccccc1)C(=O)NCCCc1ccccc1 (stereo not drawn)
109 nM | – | – | – | – | CC(C)CC(C(=O)NO)C(=O)NC1CCCc2ccccc21 (stereo not drawn)
46 nM | 81% | 94% | > 10000 nM | – | O=C(NO)C(Cc1ccccc1)C(=O)NCCCCc1ccccc1 (stereo not drawn)
225 nM | 84% | 96% | – | – | O=C(NO)C(Cc1cccc(Oc2ccccc2)c1)C(=O)NCCCCc1ccccc1 (stereo not drawn)
253 nM | 50% | 84% | – | – | O=C(NO)C(Cc1ccccc1)C(=O)N1CCc2ccccc2C1 (stereo not drawn)
170 nM | 80% | 93% | – | – | O=C(NO)C(Cc1ccccc1)C(=O)NCc1ccc(Cl)cc1 (stereo not drawn)
231 nM | 84% | 102% | – | – | O=C(NO)C(Cc1cccc(Oc2ccccc2)c1)C(=O)NCc1ccc(C(F)(F)F)cc1 (stereo not drawn)
13 nM | – | – | 3240 nM | – | O=C(NO)/C(=C\c1ccccc1)C(=O)NCCCCc1ccccc1
